Measurements reported in ChEMBL document CHEMBL1144291, “Synthesis of 9-(2-beta-C-methyl-beta-d-ribofuranosyl)-6-substituted purine derivatives as inhibitors of HCV RNA replication” (Bioorg Med Chem Lett, 2005).

Tests used:
[1] = test system: Hepatitis C virus; test: Inhibition of hepatitis C virus RNA replication in a subgenomic replicon cell line; type: functional, organism-based, Hepacivirus hominis
Procedure, shortened: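 HCV subgenomic replicon cells exposed to compound for 48 h; relative HCV replicon RNA then measured by luciferase reporter assay.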

[2] = test system: Hepatitis C virus; test: Cytotoxicity concentration to inhibit hepatitis C virus RNA replication in a subgenomic replicon cell line; type: functional, Hepacivirus hominis
Procedure, shortened: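 MTS assay run on samples set up in parallel with the HCV subgenomic replicon cultures.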

Row | SMILES | EC50 [1] | CC50 [2]
1 | CCC(=O)N(O)c1ncnc2c1ncn2C1O[C@H](CO)[C@@H](O)[C@@]1(C)O (stereo not given in full) | 3.3 µM | 300 µM
2 | CCNC(=O)N(O)c1ncnc2c1ncn2C1O[C@H](CO)[C@@H](O)[C@@]1(C)O (stereo not given in full) | 2.2 µM | 200 µM
3 | CC1(C)OCC(CNc2ncnc3c2ncn3C2O[C@H](CO)[C@@H](O)[C@@]2(C)O)O1 (stereo not given in full) | 300 µM | 300 µM
4 | C[C@]1(O)C(n2cnc3c(N(O)C(=O)Nc4ccccc4)ncnc32)O[C@H](CO)[C@H]1O (stereo not given in full) | 1.8 µM | 300 µM
5 | C[C@]1(O)C(n2cnc3c(NCCN)ncnc32)O[C@H](CO)[C@H]1O (stereo not given in full) | 25 µM | 300 µM
6 | C[C@]1(O)C(n2cnc3c2NCN=C3N(CCO)CCO)O[C@H](CO)[C@H]1O (stereo not given in full) | 20 µM | 300 µM
7 | C[C@]1(O)C(n2cnc3c(NCCC(N)=O)ncnc32)O[C@H](CO)[C@H]1O (stereo not given in full) | 150 µM | 300 µM
8 | C[C@]1(O)C(n2cnc3c(NCC4CCCO4)ncnc32)O[C@H](CO)[C@H]1O (stereo not given in full) | 300 µM | 300 µM
9 | CC(CNC1=NCNc2c1ncn2C1O[C@H](CO)[C@@H](O)[C@@]1(C)O)c1ccccc1 (stereo not given in full) | 25 µM | 300 µM
10 | CCOc1ncnc2c1ncn2C1O[C@H](COP(=O)(OCCSC(C)=O)OCCSC(C)=O)[C@@H](O)[C@@]1(C)O (stereo not given in full) | 0.08 µM | 300 µM
11 | CNc1ncnc2c1ncn2C1O[C@H](CO)[C@@H](O)[C@@]1(C)O (stereo not given in full) | 1 µM | 300 µM
12 | C[C@]1(O)C(n2cnc3c(-c4ccsc4)ncnc32)O[C@H](CO)[C@H]1O (stereo not given in full) | 300 µM | 300 µM
13 | COC(=N)c1ncnc2c1ncn2C1O[C@H](CO)[C@@H](O)[C@@]1(C)O (stereo not given in full) | 120 µM | 300 µM
14 | CN(O)c1ncnc2c1ncn2C1O[C@H](CO)[C@@H](O)[C@@]1(C)O (stereo not given in full) | 4 µM | 300 µM
15 | COc1ncnc2c1ncn2C1O[C@H](COP(=O)(OCCSC(=O)C(C)(C)C)OCCSC(=O)C(C)(C)C)[C@@H](O)[C@@]1(C)O (stereo not given in full) | 0.1 µM | 300 µM
16 | CNCCN(C)c1ncnc2c1ncn2C1O[C@H](CO)[C@@H](O)[C@@]1(C)O (stereo not given in full) | 200 µM | 300 µM
17 | C[C@]1(O)C(n2cnc3c(NOCCO)ncnc32)O[C@H](CO)[C@H]1O (stereo not given in full) | 80 µM | 300 µM
18 | C[C@]1(O)C(n2cnc3c(N4CCCS4)ncnc32)O[C@H](CO)[C@H]1O (stereo not given in full) | 15 µM | 200 µM
19 | COc1ncnc2c1ncn2C1O[C@H](CO)[C@@H](O)[C@@]1(C)O (stereo not given in full) | 9 µM | 300 µM
20 | C[C@]1(O)C(n2cnc3c(-c4ccco4)ncnc32)O[C@H](CO)[C@H]1O (stereo not given in full) | 275 µM | 300 µM
21 | C[C@]1(O)C(n2cnc3c(O)ncnc32)O[C@H](CO)[C@H]1O (stereo not given in full) | 8 µM | 300 µM
22 | CCNC(=O)N(OC)c1ncnc2c1ncn2C1O[C@H](CO)[C@@H](O)[C@@]1(C)O (stereo not given in full) | 80 µM | 300 µM
23 | CON(C)c1ncnc2c1ncn2C1O[C@H](CO)[C@@H](O)[C@@]1(C)O (stereo not given in full) | 33 µM | 300 µM

Row | SMILES | EC50 [1] | CC50 [2]
24 | C[C@]1(O)C(n2cnc3c(N(O)C(=O)OCc4ccccc4)ncnc32)O[C@H](CO)[C@H]1O (stereo not given in full) | 20 µM | 300 µM
25 | CN(C)c1ncnc2c1ncn2C1O[C@H](CO)[C@@H](O)[C@@]1(C)O (stereo not given in full) | 9 µM | 300 µM
26 | C[C@]1(O)C(n2cnc3c(N4CCOCC4)ncnc32)O[C@H](CO)[C@H]1O (stereo not given in full) | 100 µM | 300 µM
27 | CONc1ncnc2c1ncn2C1O[C@H](CO)[C@@H](O)[C@@]1(C)O (stereo not given in full) | 4 µM | 300 µM
28 | CCONc1ncnc2c1ncn2C1O[C@H](CO)[C@@H](O)[C@@]1(C)O (stereo not given in full) | 30 µM | 300 µM
29 | CCNc1ncnc2c1ncn2C1O[C@H](CO)[C@@H](O)[C@@]1(C)O (stereo not given in full) | 8 µM | 300 µM
30 | C[C@@]1(O)[C@H](O)[C@@H](CO)O[C@H]1n1cnc2c(N)ncnc21 | 0.3 µM | 300 µM
31 | CCOc1ncnc2c1ncn2C1O[C@H](CO)[C@@H](O)[C@@]1(C)O (stereo not given in full) | 13 µM | 300 µM
32 | CCOc1ccccc1CNc1ncnc2c1ncn2C1O[C@H](CO)[C@@H](O)[C@@]1(C)O (stereo not given in full) | 50 µM | 250 µM
33 | C[C@]1(O)C(n2cnc3c(C(=N)NO)ncnc32)O[C@H](CO)[C@H]1O (stereo not given in full) | 100 µM | 300 µM
34 | C[C@]1(O)C(n2cnc3c2NCN=C3NCCO)O[C@H](CO)[C@H]1O (stereo not given in full) | 60 µM | 300 µM
35 | C[C@]1(O)C(n2cnc3c2NCN=C3NOCCO)O[C@H](CO)[C@H]1O (stereo not given in full) | 80 µM | 300 µM
36 | CSc1ncnc2c1ncn2C1O[C@H](CO)[C@@H](O)[C@@]1(C)O (stereo not given in full) | 11 µM | 300 µM
37 | C[C@]1(O)C(n2cnc3c(C(=N)S)ncnc32)O[C@H](CO)[C@H]1O (stereo not given in full) | 120 µM | 300 µM
38 | CCNC(=O)N(O)C1=NCNc2c1ncn2C1O[C@H](CO)[C@@H](O)[C@@]1(C)O (stereo not given in full) | 200 µM | 300 µM
39 | CC(C)NC(=O)N(O)c1ncnc2c1ncn2C1O[C@H](CO)[C@@H](O)[C@@]1(C)O (stereo not given in full) | 6 µM | 300 µM
40 | CSc1cccc(Nc2ncnc3c2ncn3C2O[C@H](CO)[C@@H](O)[C@@]2(C)O)c1 (stereo not given in full) | 300 µM | 300 µM
41 | C[C@]1(O)C(n2cnc3c(C(=N)N)ncnc32)O[C@H](CO)[C@H]1O (stereo not given in full) | 100 µM | 300 µM
42 | COC(=O)N(O)c1ncnc2c1ncn2C1O[C@H](CO)[C@@H](O)[C@@]1(C)O (stereo not given in full) | 3 µM | 250 µM
43 | C[C@]1(O)C(n2cnc3c(-c4cccs4)ncnc32)O[C@H](CO)[C@H]1O (stereo not given in full) | 80 µM | 200 µM
44 | CCNC(=O)Nc1ncnc2c1ncn2C1O[C@H](CO)[C@@H](O)[C@@]1(C)O (stereo not given in full) | 80 µM | 300 µM
45 | C[C@]1(O)C(n2cnc3c(NO)ncnc32)O[C@H](CO)[C@H]1O (stereo not given in full) | 1.8 µM | 300 µM
